In ChEMBL document CHEMBL1139313, “Synthesis and antimalarial activity of new 4-amino-7-chloroquinolyl amides, sulfonamides, ureas and thioureas” (Bioorg Med Chem, 2009):
pIC50: −log10 of the molar value.

Assays:
[1] = system: Plasmodium falciparum; assay: Antimalarial activity against chloroquine-sensitive Plasmodium falciparum HB3 after 72 hrs; type: functional, organism-based; details: HB3, 72 h
Summary of the method: (§1)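 SYBR Green I growth assay. Sorbitol-synchronized P. falciparum cultures (>95% ring stage) at final 1% hematocrit and 0.5% parasitemia, exposed to drug dilutions in complete medium for 72 h at 37 °C. Dye added, then 1 h at 37 °C; fluorescence read at 490 nm excitation / 530 nm emission. Each dilution run in triplicate; IC50 averaged over ≥2 separate assays. RI relates Dd2 IC50 to HB3 IC50.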

[2] = system: Plasmodium falciparum; assay: Antimalarial activity against chloroquine-resistant Plasmodium falciparum Dd2 after 72 hrs; type: functional, organism-based; details: Dd2, 72 h; summary of the method: as §1
[3] = Resistant index, IC50 for chloroquine-resistant Plasmodium falciparum Dd2 to IC50 for chloroquine-sensitive Plasmodium falciparum HB3; type: functional; summary of the method: as §1

Work on `CN(C)c1ccc(NC(=S)NCCCNc2ccnc3cc(Cl)ccc23)c2ccccc12` yielded a pIC50 [1] of 6.54, a pIC50 [2] of 6.22 and a Ratio IC50 [3] of 2.1.
With `O=C(NCCCNc1ccnc2cc(Cl)ccc12)c1ccc(F)cc1NCc1ccccc1` the pIC50 [1] was under 6.00 and the pIC50 [2] was 6.52.
For `CCN(CCNC(=O)C(F)(F)C(F)(F)C(F)(F)F)CCNc1ccnc2cc(Cl)ccc12`, the pIC50 [1] was 6.74, the pIC50 [2] was 6.25 and the Ratio IC50 [3] was 3.1.
In the case of `COc1cc([N+](=O)[O-])ccc1NC(=O)NCCCNc1ccnc2cc(Cl)ccc12`, the pIC50 [1] was 6.55 and the pIC50 [2] was under 6.00.
Work on `O=C(NCCCNc1ccnc2cc(Cl)ccc12)c1c(F)c(F)c(F)c(F)c1F` yielded a pIC50 [1] of 6.56, a pIC50 [2] of 6.29 and a Ratio IC50 [3] of 1.9.
`CCN(CCCNc1ccnc2cc(Cl)ccc12)CCNS(=O)(=O)c1cccc2c(N(C)C)cccc12` gave a pIC50 [1] of 6.94, a pIC50 [2] of 6.39 and a Ratio IC50 [3] of 3.6.
In the case of `Nc1ccc(N)c(C(=O)NCCCNc2ccnc3cc(Cl)ccc23)c1`, the pIC50 [1] was 6.75, the pIC50 [2] was 6.19 and the Ratio IC50 [3] was 3.6.
`CCN(CCCC(C)Nc1ccnc2cc(Cl)ccc12)CCNS(=O)(=O)c1cccc2c(N(C)C)cccc12` (stereo not given) gave a pIC50 [1] of 6.66, a pIC50 [2] of 6.59 and a Ratio IC50 [3] of 1.2.
Molecule `O=C(NCCCNc1ccnc2cc(Cl)ccc12)c1ccccc1NCCc1ccccc1` has a pIC50 [1] of under 6.00 and a pIC50 [2] of under 6.00.
With `CCN(CCCCCCNc1ccnc2cc(Cl)ccc12)CCNS(=O)(=O)c1cccc2c(N(C)C)cccc12` the pIC50 [1] was 6.57, the pIC50 [2] was 6.83 and the Ratio IC50 [3] was 0.5.
`CCN(CC)CCC(=O)NCCCNc1ccnc2cc(Cl)ccc12` gave a pIC50 [1] of 7.64, a pIC50 [2] of 6.25 and a Ratio IC50 [3] of 24.4.
`O=C(NCCCNc1ccnc2cc(Cl)ccc12)C(F)(F)C(F)(F)C(F)(F)C(F)(F)C(F)(F)C(F)(F)C(F)(F)F` gave a pIC50 [1] of 6.78, a pIC50 [2] of 6.71 and a Ratio IC50 [3] of 1.2.
`O=C(NCCCNc1ccnc2cc(Cl)ccc12)c1cc(C(F)(F)F)cc(C(F)(F)F)c1` gave a pIC50 [1] of 6.84, a pIC50 [2] of 6.63 and a Ratio IC50 [3] of 1.6.
In the case of `CC(C)(C)OC(=O)N[C@@H](Cc1c[nH]c2ccccc12)C(=O)NCCCNc1ccnc2cc(Cl)ccc12`, the pIC50 [1] was 6.32 and the pIC50 [2] was under 6.00.
With `CCN(CCNC(=O)C(F)(F)C(F)(F)C(F)(F)C(F)(F)C(F)(F)C(F)(F)C(F)(F)F)CCNc1ccnc2cc(Cl)ccc12` the pIC50 [1] was 7.14, the pIC50 [2] was 7.06 and the Ratio IC50 [3] was 1.2.
With `O=S(=O)(NCCCNc1ccnc2cc(Cl)ccc12)c1cccc2cccnc12` the pIC50 [1] was 6.34, the pIC50 [2] was 6.22 and the Ratio IC50 [3] was 1.3.
For `O=C(NCCCNc1ccnc2cc(Cl)ccc12)c1ccccc1Nc1cccc2ccccc12`, the pIC50 [1] was under 6.00 and the pIC50 [2] was under 6.00.
For `O=C(NCCCNc1ccnc2cc(Cl)ccc12)c1ccccc1SC1CCCCC1`, the pIC50 [1] was under 6.00 and the pIC50 [2] was under 6.00.
Work on `CCN(CC)CCC(=O)NCCNc1ccnc2cc(Cl)ccc12` yielded a pIC50 [1] of 7.49, a pIC50 [2] of 6.12 and a Ratio IC50 [3] of 24.1.
`O=C(CCc1nc2ccccc2[nH]1)NCCCNc1ccnc2cc(Cl)ccc12` gave a pIC50 [1] of 6.12 and a pIC50 [2] of under 6.00.
`CC(C)(C)OC(=O)N1CCC[C@H]1C(=O)NCCCNc1ccnc2cc(Cl)ccc12` gave a pIC50 [1] of under 6.00 and a pIC50 [2] of under 6.00.
`COc1ccc(NC(=O)NCCCNc2ccnc3cc(Cl)ccc23)cc1` gave a pIC50 [1] of 6.50, a pIC50 [2] of 6.22 and a Ratio IC50 [3] of 1.9.
Work on `CC(C)(C)OC(=O)N[C@H](Cc1c[nH]c2ccccc12)C(=O)NCCCNc1ccnc2cc(Cl)ccc12` yielded a pIC50 [1] of 6.30, a pIC50 [2] of 6.12 and a Ratio IC50 [3] of 1.5.
Molecule `COc1ccccc1NC(=O)NCCCNc1ccnc2cc(Cl)ccc12` has a pIC50 [1] of 6.44, a pIC50 [2] of 6.27 and a Ratio IC50 [3] of 1.5.
`O=C(NCCCNc1ccnc2cc(Cl)ccc12)c1ccc(O)nc1` gave a pIC50 [1] of under 6.00 and a pIC50 [2] of under 6.00.
In the case of `CCN(CCNC(=O)c1ccc(F)cc1NCc1ccccc1)CCNc1ccnc2cc(Cl)ccc12`, the pIC50 [1] was 7.10, the pIC50 [2] was 6.70 and the Ratio IC50 [3] was 2.5.
Molecule `O=S(=O)(NCCCNc1ccnc2cc(Cl)ccc12)c1ccc(Oc2ccccc2)nc1` has a pIC50 [1] of under 6.00 and a pIC50 [2] of under 6.00.
With `CN(C)c1cccc(C(=O)NCCCNc2ccnc3cc(Cl)ccc23)c1` the pIC50 [1] was 6.35, the pIC50 [2] was 6.10 and the Ratio IC50 [3] was 1.8.
For `CCN(CCNC(=O)c1c(F)c(F)c(F)c(F)c1F)CCNc1ccnc2cc(Cl)ccc12`, the pIC50 [1] was 6.93, the pIC50 [2] was 6.50 and the Ratio IC50 [3] was 2.7.
In the case of `CCN(CCNc1ccnc2cc(Cl)ccc12)CCNS(=O)(=O)c1cccc2cccnc12`, the pIC50 [1] was 6.51, the pIC50 [2] was 6.35 and the Ratio IC50 [3] was 1.4.
Molecule `CCN(CCNc1ccnc2cc(Cl)ccc12)CCNS(=O)(=O)c1ccc(Oc2ccccc2)nc1` has a pIC50 [1] of 6.85, a pIC50 [2] of 6.56 and a Ratio IC50 [3] of 2.
`CCN(CCNc1ccnc2cc(Cl)ccc12)CCNS(=O)(=O)c1cccc2c(N(C)C)cccc12` gave a pIC50 [1] of 7.74, a pIC50 [2] of 7.64 and a Ratio IC50 [3] of 1.3.
Molecule `CCN(CCNc1ccnc2cc(Cl)ccc12)CCNS(=O)(=O)c1cccnc1` has a pIC50 [1] of 6.91, a pIC50 [2] of 6.29 and a Ratio IC50 [3] of 4.1.
Molecule `COc1cc([N+](=O)[O-])ccc1NC(=S)NCCCNc1ccnc2cc(Cl)ccc12` has a pIC50 [1] of 6.68, a pIC50 [2] of 6.10 and a Ratio IC50 [3] of 3.9.
In the case of `CCN(CCNC(=O)c1cc(C(F)(F)F)cc(C(F)(F)F)c1)CCNc1ccnc2cc(Cl)ccc12`, the pIC50 [1] was 7.01, the pIC50 [2] was 6.86 and the Ratio IC50 [3] was 1.4.
In the case of `CCN(CCCCNc1ccnc2cc(Cl)ccc12)CCNS(=O)(=O)c1cccc2c(N(C)C)cccc12`, the pIC50 [1] was 7.09, the pIC50 [2] was 6.90 and the Ratio IC50 [3] was 1.5.
In the case of `O=C(NCCCNc1ccnc2cc(Cl)ccc12)c1ccccc1Sc1ccccc1`, the pIC50 [1] was under 6.00 and the pIC50 [2] was under 6.00.
Molecule `O=C(NCCCNc1ccnc2cc(Cl)ccc12)C(F)(F)C(F)(F)C(F)(F)F` has a pIC50 [1] of 6.63, a pIC50 [2] of 6.56 and a Ratio IC50 [3] of 1.2.
With `CCN(CCNc1ccnc2cc(Cl)ccc12)CCNS(=O)(=O)c1ccc2c(c1)OCCN2C` the pIC50 [1] was 6.77, the pIC50 [2] was 6.54 and the Ratio IC50 [3] was 1.7.
`CCN(CC)CCC(=O)NCCCCCCNc1ccnc2cc(Cl)ccc12` showed a pIC50 [1] of 7.55, a pIC50 [2] of 6.41 and a Ratio IC50 [3] of 12.9.
With `CC(C)(C)OC(=O)N[C@@H](CCCCNC(=O)OCc1ccccc1)C(=O)NCCCNc1ccnc2cc(Cl)ccc12` the pIC50 [1] was 6.04 and the pIC50 [2] was under 6.00.
For `COc1ccc(NC(=S)NCCCNc2ccnc3cc(Cl)ccc23)cc1`, the pIC50 [1] was 6.64, the pIC50 [2] was 6.45 and the Ratio IC50 [3] was 1.5.
`CCN(CC)CCC(=O)NCCCCCNc1ccnc2cc(Cl)ccc12` gave a pIC50 [1] of 7.80, a pIC50 [2] of 6.17 and a Ratio IC50 [3] of 41.2.
In the case of `O=C(NCCCNc1ccnc2cc(Cl)ccc12)c1cccnc1`, the pIC50 [1] was under 6.00 and the pIC50 [2] was under 6.00.
Work on `CCN(CCCCCNc1ccnc2cc(Cl)ccc12)CCNS(=O)(=O)c1cccc2c(N(C)C)cccc12` yielded a pIC50 [1] of 7.15, a pIC50 [2] of 6.94 and a Ratio IC50 [3] of 1.7.
With `CN(C)c1ccc(NC(=O)NCCCNc2ccnc3cc(Cl)ccc23)cc1` the pIC50 [1] was 6.36, the pIC50 [2] was 6.17 and the Ratio IC50 [3] was 1.6.
`CN(C)c1cccc2c(S(=O)(=O)NCCCNc3ccnc4cc(Cl)ccc34)cccc12` gave a pIC50 [1] of 6.12, a pIC50 [2] of 6.02 and a Ratio IC50 [3] of 1.3.
`CCN(CC)CCC(=O)NCCCCNc1ccnc2cc(Cl)ccc12` showed a pIC50 [1] of 7.54 and a pIC50 [2] of under 6.00.
For `CN(C)c1ccc(NC(=S)NCCCNc2ccnc3cc(Cl)ccc23)cc1`, the pIC50 [1] was 6.57, the pIC50 [2] was 6.32 and the Ratio IC50 [3] was 1.8.
With `CN1CCOc2cc(S(=O)(=O)NCCCNc3ccnc4cc(Cl)ccc34)ccc21` the pIC50 [1] was 6.02 and the pIC50 [2] was under 6.00.
